Series [1] can be described thus: melting temperature; fluorescence melt of hairpins on a sequencing array, two-state fit, raised by 9.35 °C to match UV melts. To be noted: sodium 0.088 M. Put shortly: (§1)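 With Cy3 and quencher oligos annealed, library hairpins on a sequenced MiSeq flow cell were imaged for Cy3 fluorescence in 50 mM Na-HEPES pH 8.0, 25 mM NaCl, in 2.5 °C steps up to 60 °C. Melting temperature and folding enthalpy were derived from bootstrapped two-state fits of signals normalised to pre-quench Cy3 and to control constructs. Four replicates were combined by inverse variance, with fitted temperatures raised by 9.35 °C to match UV melts.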

A short description of series [2]: folding enthalpy; higher = less favourable; fluorescence melt of hairpins on a sequencing array, two-state fit. Conditions: sodium 0.088 M. Put shortly:
as §1

For the sequence GACTTGCGAAAGCAGTC (((.(((....)))))), the Tm in series [1] turned out to be 51.9 °C. In addition, in series [2], the folding enthalpy was -17.4 kcal/mol.
The corresponding values for GACTTGCGAAAGCATGTC (((.(((....))).))) are 55.8 °C and -25.2 kcal/mol.
Taken in the same sequence, the figures for GACTTGGCGAAAGCCGTC (((..(((....)))))) were 48.4 °C and -7.4 kcal/mol.
For the sequence GACTTGGGAAACCGAGTC ((((.((....)).)))), the Tm in series [1] is 49.5 °C. In series [2], the folding enthalpy was -45.3 kcal/mol.
The corresponding values for GACTTTGGAAACAAAGTC (((((((....))))))) are 57.8 °C and -44.5 kcal/mol.
Take GAGAAAGAAATTTCTC ((((((....)))))): the Tm in series [1] was determined as 36.4 °C. The folding enthalpy in series [2] was -18.8 kcal/mol.
In the case of GAGAAAGGAAACTTTCTC (((((((....))))))), the Tm in series [1] came to 50.8 °C. Also, the folding enthalpy in series [2] was -39.2 kcal/mol.
The corresponding values for GAGAACGAAAGTTAGCTC ((((((....)))..))) are 24.5 °C and -10 kcal/mol.
Taken in the same sequence, the figures for GAGAACGAAAGTTCACTC ((((((....)))..))) were 44.3 °C and -17.2 kcal/mol.
GAGAAGGGAAACCTTCCC (.(((((....))))).): the Tm in series [1] came to 34.6 °C. Besides, in series [2], the folding enthalpy was -15.9 kcal/mol.
The corresponding values for GAGAAGGGAAACTTTCTC (((((.(....).))))) are 31.8 °C and -22.7 kcal/mol.
Taken in the same sequence, the figures for GAGAATGGAAACATTTTC ((.((((....)))).)) were 29.4 °C and -14.8 kcal/mol.
Take GAGACCCCGAAAGGGCTC (((..(((....)))))): the Tm in series [1] is 47.2 °C. Further, the folding enthalpy in series [2] was -22.6 kcal/mol.
For the sequence GAGACCGAAAGGTACTC ((((((....))).))), in series [1], the Tm was found to be 43.3 °C. Also, the folding enthalpy in series [2] is -17.5 kcal/mol.
The corresponding values for GAGACCGAAAGGTGGCTC ((((((....)))..))) are 43.4 °C and -19.2 kcal/mol.
Taken in the same sequence, the figures for GAGACCGCGAAAGCGCTC (((..(((....)))))) were 26.6 °C and -7.65 kcal/mol.
Taken in the same sequence, the figures for GAGACCGGAAACAGTCTC (((((.(....).))))) were 40.4 °C and -27.5 kcal/mol.
For GAGACGACGAAAGTCCTC (((..(((....)))))), in series [1], the Tm was determined as 26.8 °C. The folding enthalpy in series [2] was -16.7 kcal/mol.
On to GAGACGCGAAAGCGACTC (((.(((....))).))), for which, in series [1], the Tm amounted to 66.4 °C. For the same sequence, the folding enthalpy in series [2] is -24.9 kcal/mol.
The corresponding values for GAGACGCGAAAGCGCCTC (((.(((....))).))) are 58.7 °C and -30.3 kcal/mol.
For GAGACGGGAAACCGTTTC ((.((((....)))).)), the Tm in series [1] was 45.8 °C. Moreover, the folding enthalpy in series [2] is -23.4 kcal/mol.
GAGACTGCGAAAGCACTC (((..(((....)))))): the Tm in series [1] worked out at 26.7 °C. In addition, the folding enthalpy in series [2] is -9.86 kcal/mol.
With GAGACTGGAAACAGTCCC (.(((((....))))).), the Tm in series [1] was 44.9 °C. For the same sequence, the folding enthalpy in series [2] is -11 kcal/mol.
Taken in the same sequence, the figures for GAGAGAACGAAAGTTCTC (((..(((....)))))) were 52.5 °C and -14.7 kcal/mol.
As for GAGAGACGAAAGTCCCTC (((.(((....))).))), the Tm in series [1] amounted to 44.9 °C. For the same sequence, the folding enthalpy in series [2] is -25.8 kcal/mol.
Taken in the same sequence, the figures for GAGAGAGAAATCTCTC ((((((....)))))) were 45.8 °C and -27.6 kcal/mol.
Take GAGAGCACGAAAGTGCTC (((..(((....)))))): in series [1], the Tm worked out at 64.1 °C. Besides, the folding enthalpy in series [2] was -7.79 kcal/mol.
For the sequence GAGAGCCGAAAGGCCCTC (((.(((....))).))), the Tm in series [1] was 51.3 °C. For the same sequence, in series [2], the folding enthalpy was -18.3 kcal/mol.
The corresponding values for GAGAGCGAAAGCTACTC ((((((....))).))) are 43.7 °C and -14.5 kcal/mol.
For GAGAGCGAAAGCTTCCTC ((((((....)))..))), in series [1], the Tm was determined as 27.3 °C. Also, in series [2], the folding enthalpy was -10.7 kcal/mol.
Consider GAGAGGACGAAAGTCCTC (((..(((....)))))), for which, in series [1], the Tm amounted to 60.8 °C. The folding enthalpy in series [2] was -8.73 kcal/mol.
Consider GAGAGGCGAAAGCCACTC (((.(((....))).))), for which the Tm in series [1] was 53.3 °C. Further, in series [2], the folding enthalpy was -20.6 kcal/mol.
Taken in the same sequence, the figures for GAGAGGGCGAAAGCCCTC (((..(((....)))))) were 66.5 °C and -6.41 kcal/mol.
Taken in the same sequence, the figures for GAGAGGGGAAACCCCCTC (((.(((....))).))) were 47.9 °C and -14.9 kcal/mol.
On to GAGAGGGGAAACCCTCCC (.(((((....))))).), for which the Tm in series [1] worked out at 41.2 °C. Besides, the folding enthalpy in series [2] was -13.7 kcal/mol.
Taken in the same sequence, the figures for GAGAGGGGAAACCCTCTC (((((((....))))))) were 63.5 °C and -39 kcal/mol.
On to GAGAGTGGAAACGCTTTC ((.((.(....).)).)), for which the Tm in series [1] is 27.3 °C. For the same sequence, in series [2], the folding enthalpy was -9.25 kcal/mol.
GAGATAGGAAACTATCTC (((((((....))))))): the Tm in series [1] is 53.1 °C. The folding enthalpy in series [2] was -35 kcal/mol.
The corresponding values for GAGATCACGAAAGTGCTC (((..(((....)))))) are 29.9 °C and -12.1 kcal/mol.
The corresponding values for GAGATCGAAAGATCTC ((((((....)))))) are 63.2 °C and -38.2 kcal/mol.
Take GAGATCGGAAACGACCTC (((.(((....))).))): the Tm in series [1] turned out to be 42.5 °C. The folding enthalpy in series [2] is -29.8 kcal/mol.
Take GAGATCGGAAACGATCCC (.(((((....))))).): the Tm in series [1] stood at 42.9 °C. Further, the folding enthalpy in series [2] was -12.9 kcal/mol.
The corresponding values for GAGATGCCGAAAGGCCTC (((..(((....)))))) are 32.1 °C and -10.1 kcal/mol.
For GAGATGCGAAAGCACCTC (((.(((....))).))), the Tm in series [1] worked out at 49 °C. For the same sequence, the folding enthalpy in series [2] is -23.9 kcal/mol.
GAGATGGGAAACCACCTC (((.(((....))).))): the Tm in series [1] turned out to be 36.1 °C. In addition, in series [2], the folding enthalpy is -31.1 kcal/mol.
The corresponding values for GAGATTCCGAAAGGACTC (((..(((....)))))) are 30.5 °C and -12.2 kcal/mol.
On to GAGATTGGAAACAACCTC (((.(((....))).))), for which the Tm in series [1] worked out at 32 °C. The folding enthalpy in series [2] was -21 kcal/mol.
The corresponding values for GAGATTGGAAACAGTCTC ((((.((....)).)))) are 40.8 °C and -27.4 kcal/mol.
The corresponding values for GAGCAACGAAAGTTCTC (((.(((....)))))) are 35.6 °C and -20.1 kcal/mol.
In the case of GAGCAAGGAAACTTGCCC (.(((((....))))).), in series [1], the Tm is 41 °C. Further, in series [2], the folding enthalpy was -11 kcal/mol.
Taken in the same sequence, the figures for GAGCACCGAAAGGTACTC (((.(((....))).))) were 50 °C and -36.7 kcal/mol.
GAGCACGAAAGTGGACTC ((((((....)))..))): in series [1], the Tm is 48.7 °C. For the same sequence, the folding enthalpy in series [2] is -14.2 kcal/mol.
Taken in the same sequence, the figures for GAGCACGAAAGTGGTCTC ((((((....)))..))) were 60 °C and -24 kcal/mol.
As for GAGCACGGAAACACGCTC ((((..(....)..)))), in series [1], the Tm turned out to be 37 °C. For the same sequence, in series [2], the folding enthalpy is -28.3 kcal/mol.
Taken in the same sequence, the figures for GAGCAGCCGAAAGGCCTC (((..(((....)))))) were 31.7 °C and -10.8 kcal/mol.
For the sequence GAGCAGGCGAAAGCCCTC (((..(((....)))))), the Tm in series [1] was 31.7 °C. The folding enthalpy in series [2] is -9.52 kcal/mol.
As for GAGCATGGAAACATGCTC (((((((....))))))), the Tm in series [1] was 67.5 °C. Moreover, the folding enthalpy in series [2] is -37.1 kcal/mol.
The corresponding values for GAGCCAGAAATGGCTC ((((((....)))))) are 66.8 °C and -32.4 kcal/mol.
Take GAGCCCCGAAAGGGACTC (((.(((....))).))): the Tm in series [1] was 58.6 °C. Also, the folding enthalpy in series [2] was -35.2 kcal/mol.
Taken in the same sequence, the figures for GAGCCCCGAAAGGGCCTC (((.(((....))).))) were 47.3 °C and -14.6 kcal/mol.
Turning to GAGCCCGAAAGGGAACTC ((((((....)))..))), the Tm in series [1] came out at 47.5 °C. In addition, the folding enthalpy in series [2] was -16.4 kcal/mol.
Taken in the same sequence, the figures for GAGCCCGAAAGGGCCCTC ((((((....)))..))) were 47.6 °C and -9.76 kcal/mol.
The corresponding values for GAGCCCGGAAACGAGCCC (.((.((....)).)).) are 29.1 °C and -14 kcal/mol.
The corresponding values for GAGCCGACGAAAGTCCTC (((..(((....)))))) are 27.9 °C and -8.43 kcal/mol.
For GAGCCGCGAAAGCGACTC (((.(((....))).))), the Tm in series [1] turned out to be 65.3 °C. Besides, the folding enthalpy in series [2] was -26.2 kcal/mol.
The corresponding values for GAGCCGGGAAACCGACTC (((.(((....))).))) are 49.5 °C and -42.8 kcal/mol.
As to GAGCGACGAAAGTCACTC (((.(((....))).))), the Tm in series [1] was determined as 52.2 °C. For the same sequence, the folding enthalpy in series [2] was -25.9 kcal/mol.
Take GAGCGCGGAAACACGCCC (.(((.(....).))).): the Tm in series [1] turned out to be 38.4 °C. In addition, the folding enthalpy in series [2] is -12 kcal/mol.
As to GAGCGCGGAAACACGCTC (((((.(....).))))), in series [1], the Tm stood at 56.2 °C. In addition, in series [2], the folding enthalpy was -41.1 kcal/mol.
In the case of GAGCGGCGAAAGCCACTC (((.(((....))).))), the Tm in series [1] is 58 °C. Moreover, the folding enthalpy in series [2] was -24.5 kcal/mol.
The corresponding values for GAGCGTGCGAAAGCACTC (((..(((....)))))) are 26.9 °C and -5.83 kcal/mol.
GAGCGTGGAAACACACCC (.(.(((....))).).): the Tm in series [1] amounted to 25.4 °C. The folding enthalpy in series [2] was -18.9 kcal/mol.
The corresponding values for GAGCTAGGAAACTGGCTC ((((.((....)).)))) are 51.9 °C and -36.2 kcal/mol.

These data come from the array DNA melting data of Ke et al. (doi:10.1101/2024.01.08.574731).
